Laboratory results as given in ChEMBL document CHEMBL1132418, “Structure-immunosuppressive activity relationships of new analogues of 15-deoxyspergualin. 1. Structural modifications of the hydroxyglycine moiety” (1999).

Key:
Assay type in all cases: functional
Mus musculus [1] = assay: In vivo immunosuppressive activity in mouse GVHD (graft-versus-host disease) model and the mean survival days evaluated (dose of 3 mg/kg)
How it was run: (§1)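 Mouse GVHD model. Compounds were dissolved in aqueous solution and given i.p. on days 1 to 10 (day 6 omitted), first at 3 mg/kg/day and then at 1 mg/kg/day. Survival was followed to day 60 after cell injection and reported as mean survival in days ± deviation.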

Mus musculus [2] = assay: In vivo immunosuppressive activity at a dose of 1 mg/kg in mouse GVHD (graft-versus-host disease) model and the mean survival days evaluated.; how it was run: as §1
Rattus norvegicus [3] = assay: Compound (6 mg/kg) is evaluated for prevention of graft rejection after heart allotransplantation in the Dark Agouti to Lewis rat combination.
How it was run: (§2)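 Dark Agouti donor hearts transplanted into Lewis rat recipients (fully histoincompatible; high-responder recipient). Compounds given daily i.p. at 6 mg/kg/day for 10 days, starting 1 day after surgery. Graft survival recorded for each animal in days and reported as mean ± SD, with a statistical comparison against controls.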

Rattus norvegicus [4] = species on record: Rattus norvegicus; assay: Compound is evaluated for prevention of graft rejection after heart allotransplantation in the dark agouti Lewis rat combination.; how it was run: as §2

Compound	Mean survival (Mus musculus [1])	further results
CN(CCCCNCCCN)C(=O)OCC(=O)NCCCCCCN=C(N)N	15 days	–
CN(CC(=O)NCCCCCCN=C(N)N)C(=O)NCCCCNCCCN	17 days	–
CN(CCCCNCCCN)C(=O)CC(=O)NCCCCCCN=C(N)N	12 days	–
CC(=O)NC(C(=O)NCCCCCCN=C(N)N)C(=O)NCCCCNCCCN (configuration not stated)	16 days	–
NCCCNCCCCNC(=O)CC(=O)NCCCCCCN=C(N)N	52 days	Mean survival (Mus musculus [2]): 53 days; Mean survival (Rattus norvegicus [3]): 9 days
NCCCNCCCCNC(=O)COC(=O)NCCCCCCN=C(N)N	13 days	–
NCCCNCCCCNC(=O)/C=C/C(=O)NCCCCCCN=C(N)N	17 days	–
CN(CCCCCCN=C(N)N)C(=O)CC(=O)NCCCCNCCCN	14 days	–
NCCCNCCCCNC(=O)CCC(=O)NCCCCCCN=C(N)N	16 days	–
N=C(N)NCCCCCCC(=O)NC(O)C(=O)NCCCCNCCCN (configuration not stated) [GUSPERIMUS]	57 days	Mean survival (Mus musculus [2]): 38 days; Mean survival (Rattus norvegicus [3]): 38 days
NCCCNCCCCNC(=O)C(O)CC(=O)NCCCCCCN=C(N)N (configuration not stated)	15 days	–
NCCCNCCCCNC(=O)OCCC(=O)NCCCCCCN=C(N)N	13 days	–
NCCCNCCCCNC(=O)C(CO)(CO)C(=O)NCCCCCCN=C(N)N	17 days	–
NCCCNCCCCNC(=O)C(N)C(=O)NCCCCCCN=C(N)N (configuration not stated)	16 days	–
CC(C(=O)NCCCCCCN=C(N)N)C(=O)NCCCCNCCCN (configuration not stated)	16 days	–
NCCCNCCCCNC(=O)C(F)C(=O)NCCCCCCN=C(N)N (configuration not stated)	60 days	Mean survival (Mus musculus [2]): 18 days
COC(OC)(C(=O)NCCCCCCN=C(N)N)C(=O)NCCCCNCCCN	12 days	–
NCCCNCCCCNC(=O)NCC(=O)NCCCCCCN=C(N)N	48 days	Mean survival (Mus musculus [2]): 42 days; Mean survival (Rattus norvegicus [4]): 12 days
NCCCNCCCCC(=O)NCC(=O)NCCCCCCN=C(N)N	22 days	–
NCCCNCCCCNC(=O)/C=C\C(=O)NCCCCCCN=C(N)N	17 days	–
NCCCNCCCCNC(=O)CCCC(=O)NCCCCCCN=C(N)N	15 days	–

Compound	Mean survival (Mus musculus [1])	further results
NCCCNCCCCNC(=O)CNC(=O)NCCCCCCN=C(N)N	24 days	–
NCCCNCCCCNC(=O)NCCC(=O)NCCCCCCN=C(N)N	15 days	–
CC(C)(C(=O)NCCCCCCN=C(N)N)C(=O)NCCCCNCCCN	15 days	–
CCC(C(=O)NCCCCCCN=C(N)N)C(=O)NCCCCNCCCN (configuration not stated)	19 days	–
NCCCNCCCCOC(=O)NCNC(=O)CCCCCCN=C(N)N	58 days	Mean survival (Mus musculus [2]): 32 days
N=C(N)NCCCCCCNC(=O)COC(=O)NCCCCNCCCN [TRESPERIMUS]	58 days	Mean survival (Mus musculus [2]): 46 days; Mean survival (Rattus norvegicus [3]): 54 days
NCCCNCCCCNC(=O)C(C(=O)NCCCCCCN=C(N)N)c1ccccc1 (configuration not stated)	19 days	–
COC(C(=O)NCCCCCCN=C(N)N)C(=O)NCCCCNCCCN (configuration not stated)	55 days	Mean survival (Mus musculus [2]): 27 days
NCCCNCCCCNS(=O)(=O)CC(=O)NCCCCCCN=C(N)N	15 days	–
CN(CCCCCCN=C(N)N)C(=O)COC(=O)NCCCCNCCCN	14 days	–
NCCCNCCCCNCCC(=O)NCCCCCCN=C(N)N	13 days	–
NCCCNCCCCNC(=O)C(OCc1ccccc1)C(=O)NCCCCCCN=C(N)N (configuration not stated)	14 days	–
NCCCNCCCCCC(=O)NCC(=O)NCCCCCCN=C(N)N	18 days	–
NCCCNCCCCNC(=O)SCC(=O)NCCCCCCN=C(N)N	17 days	–
NCCCNCCCCNC(=O)CCCCCCCCCN=C(N)N	16 days	–
NCCCNCCCCOC(=O)NCC(=O)NCCCCCCN=C(N)N	48 days	Mean survival (Mus musculus [2]): 55 days
NCCCNCCCCNC(=O)C(=O)NCCCCCCN=C(N)N	34 days	Mean survival (Mus musculus [2]): 53 days; Mean survival (Rattus norvegicus [3]): 12 days
NCCCNCCCCNC(=O)C(O)C(=O)NCCCCCCN=C(N)N (configuration not stated)	53 days	Mean survival (Mus musculus [2]): 12 days; Mean survival (Rattus norvegicus [3]): 33 days
NCCCNCCCCNC(=O)OCCNCCCCCCN=C(N)N	34 days	–
NCCCNCCCCNC(=O)C(Cc1ccccc1)C(=O)NCCCCCCN=C(N)N (configuration not stated)	16 days	–
